Measurements reported in ChEMBL document CHEMBL3351966, “Structural manipulation on the catecholic fragment of dopamine D(1) receptor agonist 1-phenyl-N-methyl-benzazepines” (Eur J Med Chem, 2014).

How the values were obtained:
[1] = target: T1, 5-hydroxytryptamine receptor 1A (Rattus norvegicus, UniProt P19327); assay: Displacement of [3H]8-OH-DPAT from rat 5HT1A receptor expressed in CHO cell membranes by liquid scintillation counting based competition binding assay
T1 sequence (P19327 whole entry): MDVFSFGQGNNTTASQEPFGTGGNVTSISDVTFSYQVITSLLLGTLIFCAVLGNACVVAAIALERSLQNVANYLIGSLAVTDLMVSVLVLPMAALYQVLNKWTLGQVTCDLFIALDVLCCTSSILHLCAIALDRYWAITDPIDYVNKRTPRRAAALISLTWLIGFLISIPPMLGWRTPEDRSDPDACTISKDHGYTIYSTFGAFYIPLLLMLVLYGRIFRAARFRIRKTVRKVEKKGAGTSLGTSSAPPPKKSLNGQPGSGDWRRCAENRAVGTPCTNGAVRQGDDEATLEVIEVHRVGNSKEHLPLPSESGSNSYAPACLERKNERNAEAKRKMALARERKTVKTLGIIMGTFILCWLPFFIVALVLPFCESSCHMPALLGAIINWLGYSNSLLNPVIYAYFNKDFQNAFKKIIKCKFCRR
Method in brief: (§1)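 Competition binding on membranes from stably transfected cell lines ([…]), clones selected with G418. Buffer 50 mM Tris, 4 mM MgCl₂, pH 7.4 with 0.7 nM radioligand and increasing compound concentrations. Duplicate tubes incubated at 30 °C for 50 min, then rapid filtration through GF/B filters and cold-buffer wash. Compounds from 10^-1 M DMSO stock. Ki as mean of three to five experiments, racemates.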

[2] = target: 5-hydroxytryptamine receptor 2A (Homo sapiens, UniProt P28223); assay: Displacement of [3H]ketanserin from human 5HT2A receptor expressed in HEK293 cell membranes by liquid scintillation counting based competition binding assay; method in brief: as §1
5-hydroxytryptamine receptor 2A, sequence (P28223 whole entry): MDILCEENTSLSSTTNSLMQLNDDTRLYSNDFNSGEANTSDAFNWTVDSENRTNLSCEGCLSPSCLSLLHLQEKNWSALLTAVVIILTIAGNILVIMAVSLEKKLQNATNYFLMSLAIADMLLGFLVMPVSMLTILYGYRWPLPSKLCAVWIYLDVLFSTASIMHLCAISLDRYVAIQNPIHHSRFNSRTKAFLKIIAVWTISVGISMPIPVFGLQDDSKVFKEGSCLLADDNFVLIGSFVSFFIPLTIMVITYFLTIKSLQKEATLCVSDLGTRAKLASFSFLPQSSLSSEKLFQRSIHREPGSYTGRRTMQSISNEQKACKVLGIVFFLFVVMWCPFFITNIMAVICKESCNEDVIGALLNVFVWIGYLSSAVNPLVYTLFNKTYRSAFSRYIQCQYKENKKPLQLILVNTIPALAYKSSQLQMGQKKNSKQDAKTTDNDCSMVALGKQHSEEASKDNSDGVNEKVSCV

D(1A) dopamine receptor = D(1A) dopamine receptor (Homo sapiens, UniProt P21728); assay: Displacement of [3H]SCH23390 from human dopamine D1 receptor expressed in HEK293 cell membranes by liquid scintillation counting based competition binding assay; method in brief: as §1
D(1A) dopamine receptor, sequence (P21728 whole entry): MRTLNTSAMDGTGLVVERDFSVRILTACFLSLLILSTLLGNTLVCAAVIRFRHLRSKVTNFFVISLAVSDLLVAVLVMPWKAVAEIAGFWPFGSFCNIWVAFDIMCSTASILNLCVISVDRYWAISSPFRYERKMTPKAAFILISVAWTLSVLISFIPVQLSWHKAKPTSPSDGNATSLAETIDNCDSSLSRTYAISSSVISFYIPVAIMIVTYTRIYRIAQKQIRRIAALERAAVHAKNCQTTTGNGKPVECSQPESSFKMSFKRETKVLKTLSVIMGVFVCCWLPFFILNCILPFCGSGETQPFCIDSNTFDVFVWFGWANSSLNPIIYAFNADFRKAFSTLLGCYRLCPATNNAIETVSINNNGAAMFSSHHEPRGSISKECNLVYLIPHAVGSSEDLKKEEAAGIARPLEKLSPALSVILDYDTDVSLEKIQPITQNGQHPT

D(2) dopamine receptor = D(2) dopamine receptor (Homo sapiens, UniProt P14416); assay: Displacement of [3H]spiperone from human dopamine D2 receptor expressed in HEK293 cell membranes by liquid scintillation counting based competition binding assay; method in brief: as §1
D(2) dopamine receptor, sequence (P14416 whole entry): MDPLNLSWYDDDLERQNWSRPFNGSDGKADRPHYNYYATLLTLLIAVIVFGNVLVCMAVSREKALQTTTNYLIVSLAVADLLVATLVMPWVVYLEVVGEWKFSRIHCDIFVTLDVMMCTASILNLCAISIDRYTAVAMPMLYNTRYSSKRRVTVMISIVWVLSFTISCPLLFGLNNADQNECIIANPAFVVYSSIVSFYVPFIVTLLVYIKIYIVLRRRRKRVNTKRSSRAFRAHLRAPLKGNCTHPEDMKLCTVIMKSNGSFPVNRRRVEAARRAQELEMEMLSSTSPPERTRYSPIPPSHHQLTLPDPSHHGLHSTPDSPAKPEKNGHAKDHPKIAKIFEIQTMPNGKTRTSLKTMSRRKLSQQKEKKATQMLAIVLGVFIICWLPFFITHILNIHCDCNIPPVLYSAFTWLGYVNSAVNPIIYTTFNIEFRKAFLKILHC

D(3) dopamine receptor = D(3) dopamine receptor (Homo sapiens, UniProt P35462); assay: Displacement of [3H]spiperone from human dopamine D3 receptor expressed in HEK293 cell membranes by liquid scintillation counting based competition binding assay; method in brief: as §1
D(3) dopamine receptor, sequence (P35462 whole entry): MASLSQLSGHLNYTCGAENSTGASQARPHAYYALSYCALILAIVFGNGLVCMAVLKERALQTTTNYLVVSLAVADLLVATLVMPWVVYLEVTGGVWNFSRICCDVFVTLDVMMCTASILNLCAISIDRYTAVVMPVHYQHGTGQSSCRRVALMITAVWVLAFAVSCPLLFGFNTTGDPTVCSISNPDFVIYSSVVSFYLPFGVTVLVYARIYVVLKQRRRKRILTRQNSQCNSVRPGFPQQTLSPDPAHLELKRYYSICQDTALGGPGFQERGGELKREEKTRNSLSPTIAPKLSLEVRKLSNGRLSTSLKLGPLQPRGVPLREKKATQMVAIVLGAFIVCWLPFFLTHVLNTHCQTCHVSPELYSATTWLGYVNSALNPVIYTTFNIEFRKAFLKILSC

Row | Ki [1] | Ki [2] | Ki (D(1A) dopamine receptor) | Ki (D(2) dopamine receptor) | Ki (D(3) dopamine receptor) | SMILES
1 | > 1000 nM | 133 nM | 207 nM | > 1000 nM | > 1000 nM | CN1CCc2ccc(O)cc2C(c2ccccc2)C1 (racemic)
2 |  |  | > 1000 nM | > 1000 nM | > 1000 nM | CN1CCc2cc(O)ccc2C(c2ccccc2)C1 (racemic)
3 | > 1000 nM | 4.52 nM | 665 nM | > 1000 nM | > 1000 nM | CN1CCc2cc(NCc3ccccc3)c(O)cc2C(c2ccccc2)C1 (racemic)
4 | 479 nM | 10.3 nM | 277 nM | > 1000 nM |  | CN1CCc2cc(NCc3cccc(Cl)c3)c(O)cc2C(c2ccccc2)C1 (racemic)
5 | > 1000 nM | 9.95 nM | 370 nM | > 1000 nM |  | Cc1cccc(CNc2cc3c(cc2O)C(c2ccccc2)CN(C)CC3)c1 (racemic)
6 | > 1000 nM | 192 nM | 292 nM | > 1000 nM |  | Cc1ccccc1CNc1cc2c(cc1O)C(c1ccccc1)CN(C)CC2 (racemic)
7 | > 1000 nM | 862 nM | 756 nM | > 1000 nM |  | Cc1ccc(CNc2cc3c(cc2O)C(c2ccccc2)CN(C)CC3)cc1 (racemic)
8 |  |  | > 1000 nM | > 1000 nM |  | CC(=O)Nc1cc2c(cc1O)C(c1ccccc1)CN(C)CC2 (racemic)
9 |  |  | > 1000 nM | > 1000 nM |  | CN1CCc2cc(-n3cccc3)c(O)cc2C(c2ccccc2)C1 (racemic)
10 |  |  | > 1000 nM | > 1000 nM | > 1000 nM | Cc1ccc(-c2cc3c(cc2O)C(c2ccccc2)CN(C)CC3)cc1 (racemic)
11 | > 1000 nM | 163 nM | 216 nM | > 1000 nM | > 1000 nM | Cc1cccc(-c2cc3c(cc2O)C(c2ccccc2)CN(C)CC3)c1 (racemic)
12 |  |  | 912 nM | > 1000 nM |  | Cc1ccccc1-c1cc2c(cc1O)C(c1ccccc1)CN(C)CC2 (racemic)
13 |  |  | > 1000 nM | > 1000 nM |  | CN1CCc2cc(-c3ccc4ccccc4c3)c(O)cc2C(c2ccccc2)C1 (racemic)
14 | > 1000 nM | 826 nM | 349 nM | > 1000 nM |  | CN1CCc2cc(-c3ccc(O)cc3)c(O)cc2C(c2ccccc2)C1 (racemic)
15 |  |  | > 1000 nM | > 1000 nM | > 1000 nM | CN1CCc2cc(O)c(CO)cc2C(c2ccccc2)C1 (racemic)
16 |  |  | > 1000 nM | > 1000 nM | > 1000 nM | CN1CCc2cc(O)c(CN)cc2C(c2ccccc2)C1 (racemic)
17 |  |  | > 1000 nM | > 1000 nM | > 1000 nM | CN1CCc2cc(N)ccc2C(c2ccccc2)C1 (racemic)
18 |  |  | 583 nM | > 1000 nM | > 1000 nM | CN1CCc2ccc(N)cc2C(c2ccccc2)C1 (racemic)
19 |  |  | > 1000 nM | > 1000 nM |  | CNc1ccc2c(c1)C(c1ccccc1)CN(C)CC2 (racemic)
20 |  |  | > 1000 nM | > 1000 nM |  | CN1CCc2ccc(N(C)C)cc2C(c2ccccc2)C1 (racemic)
21 |  |  | > 1000 nM | > 1000 nM |  | CN1CCc2cc3oc(=O)[nH]c3cc2C(c2ccccc2)C1 (racemic)
22 |  |  | > 1000 nM | > 1000 nM |  | CN1CCc2cc3c(cc2C(c2ccccc2)C1)NC(=O)CO3 (racemic)
23 |  |  | > 1000 nM | > 1000 nM |  | CN1CCc2cc3ocnc3cc2C(c2ccccc2)C1 (racemic)
24 |  |  | > 1000 nM | > 1000 nM |  | CN1CCN(c2nc3cc4c(cc3o2)CCN(C)CC4c2ccccc2)CC1 (racemic)
25 |  |  | > 1000 nM | > 1000 nM | > 1000 nM | CCN(CC)c1cc2c(cc1O)C(c1ccccc1)CN(C)CC2 (racemic)

Row | SMILES | Ki [1] | Ki [2] | Ki (D(1A) dopamine receptor) | Ki (D(2) dopamine receptor) | Ki (D(3) dopamine receptor)
26 | CN1CCc2cc(N)c(O)cc2C(c2ccccc2)C1 (racemic) | > 1000 nM | > 1000 nM | 334 nM | > 1000 nM | > 1000 nM
27 | CN1CCc2cc(O)c(N)cc2C(c2ccccc2)C1 (racemic) | > 1000 nM | > 1000 nM | 351 nM | > 1000 nM | > 1000 nM
